# Data taken from ChEMBL document CHEMBL4610084, “Antibacterial and ATP Synthesis Modulating Compounds from Salvia tingitana” (2020).
# Columns and labels:
# Enterococcus avium = experiment: Antibacterial activity against Enterococcus avium MB119 after 24 hrs by microdilution assay; type: functional; conditions: MB119, 24 h
# In short: (§1)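 Broth microdilution MIC against clinical or seawater-isolated strains (identified by standard procedures and MALDI-TOF), with compound solutions and testing as in earlier work. MIC reported in μg/mL and μM.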
# Enterococcus durans = experiment: Antibacterial activity against Enterococcus durans MB113 after 24 hrs by microdilution assay; type: functional; conditions: MB113, 24 h; in short: as §1
# Enterococcus faecalis [1] = experiment: Antibacterial activity against Vancomycin resistant Enterococcus faecalis MB19 after 24 hrs by microdilution assay; type: functional; conditions: MB19, 24 h
# In short: (§2)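 Broth microdilution MIC, run as in an earlier cited report. Strains are clinical isolates identified by standard methods and MALDI-TOF; E. faecalis MB19 and MB51 are Ligurian seawater isolates. Highest concentration tested was 128 μg/mL. MICs are given in μg/mL and μM, with oxacillin and vancomycin as reference antibiotics.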
# Staphylococcus simulans = experiment: Antibacterial activity against Staphylococcus simulans MB94 after 24 hrs by microdilution assay; type: functional; conditions: MB94, 24 h; in short: as §1
# [2] = tested on: Staphylococcus lugdunensis; experiment: Antibacterial activity against Staphylococcus lugdunensis MB96 after 24 hrs by microdilution assay; type: functional; conditions: MB96, 24 h; in short: as §1
# [3] = tested on: Staphylococcus saprophyticus; experiment: Antibacterial activity against Staphylococcus saprophyticus MB41 after 24 hrs by microdilution assay; type: functional; conditions: MB41, 24 h; in short: as §1
# Enterococcus faecium [4] = experiment: Bacteriostatic activity against Enterococcus faecium MB152 assessed as ratio of reduction in bacterial growth by measuring order of magnitude at 4 times MIC by time kill assay; type: functional
# In short: (§3)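 Time-kill curves: viable cell counts of susceptible strains recorded with or without compound at 4 × MIC.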
# Staphylococcus hominis = experiment: Antibacterial activity against Methicillin-resistant Staphylococcus hominis MB124 after 24 hrs by microdilution assay; type: functional; conditions: MB124, 24 h; in short: as §2
# Enterococcus faecalis [5] = experiment: Antibacterial activity against Vancomycin resistant Enterococcus faecalis MB1 after 24 hrs by microdilution assay; type: functional; conditions: MB1, 24 h; in short: as §2
# Enterococcus faecalis [6] = experiment: Antibacterial activity against Enterococcus faecalis MB76 after 24 hrs by microdilution assay; type: functional; conditions: MB76, 24 h; in short: as §2
# Staphylococcus capitis = experiment: Antibacterial activity against Methicillin-resistant Staphylococcus capitis MB71 after 24 hrs by microdilution assay; type: functional; conditions: MB71, 24 h; in short: as §2
# Bos taurus = organism: Bos taurus; experiment: Modulation of ATP synthase in bovine rod outer segments assessed as inhibition of ATP production at 80 ug/ml in presence of Ap5A adenylate kinase inhibitor by luciferin/luciferase chemiluminescent method relative to control
# In short: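 Bovine rod OS (5 μg) preincubated 5 min at 37 °C in Tris/HCl pH 7.4 with KCl, EGTA, MgCl2, 0.6 mM ouabain, 0.25 mM Ap5A, 5 mM KH2PO4, 20 mM succinate, 0.35 mM NADH and ampicillin. Synthesis started with 0.1 mM ADP and stopped with perchloric acid. ATP read by luciferin/luciferase luminescence. Samples at 80 μg/mL; 30 μM resveratrol as positive control. Triplicates, ANOVA/Bonferroni.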
# [7] = tested on: Enterococcus casseliflavus; experiment: Antibacterial activity against Vancomycin resistant Enterococcus casseliflavus MB159 after 24 hrs by microdilution assay; type: functional; conditions: MB159, 24 h; in short: as §2
# Enterococcus faecalis [8] = experiment: Bacteriostatic activity against Enterococcus faecalis MB1 assessed as ratio of reduction in bacterial growth at 4 times MIC by time kill assay; type: functional; in short: as §3
# Staphylococcus aureus [9] = experiment: Antibacterial activity against Methicillin-resistant Staphylococcus aureus MB188 after 24 hrs by microdilution assay; type: functional; conditions: MB188, 24 h; in short: as §2
# Staphylococcus warneri = experiment: Antibacterial activity against Methicillin-resistant Staphylococcus warneri MB74 after 24 hrs by microdilution assay; type: functional; conditions: MB74, 24 h; in short: as §2
# Enterococcus faecium [10] = experiment: Antibacterial activity against Enterococcus faecium MB2 after 24 hrs by microdilution assay; type: functional; conditions: MB2, 24 h; in short: as §1
# [11] = tested on: Staphylococcus epidermidis; experiment: Antibacterial activity against Methicillin-resistant Staphylococcus epidermidis MB165 after 24 hrs by microdilution assay; type: functional; conditions: MB165, 24 h; in short: as §2
# [12] = tested on: Staphylococcus haemolyticus; experiment: Antibacterial activity against Methicillin-resistant Staphylococcus haemolyticus MB115 after 24 hrs by microdilution assay; type: functional; conditions: MB115, 24 h; in short: as §2
# Enterococcus gallinarum = experiment: Antibacterial activity against Vancomycin resistant Enterococcus gallinarum MB111 after 24 hrs by microdilution assay; type: functional; conditions: MB111, 24 h; in short: as §2
# Enterococcus faecium [13] = experiment: Antibacterial activity against Enterococcus faecium MB3 after 24 hrs by microdilution assay; type: functional; conditions: MB3, 24 h; in short: as §1
# Staphylococcus aureus [14] = experiment: Antibacterial activity against Methicillin-resistant Staphylococcus aureus MB18 after 24 hrs by microdilution assay; type: functional; conditions: MB18, 24 h; in short: as §2
# Enterococcus faecium [15] = experiment: Antibacterial activity against Enterococcus faecium MB152 after 24 hrs by microdilution assay; type: functional; conditions: MB152, 24 h; in short: as §1
# [16] = tested on: Staphylococcus epidermidis; experiment: Antibacterial activity against Methicillin-resistant Staphylococcus epidermidis MB169 after 24 hrs by microdilution assay; type: functional; conditions: MB169, 24 h; in short: as §2
# Enterococcus faecalis [17] = experiment: Antibacterial activity against Vancomycin resistant Enterococcus faecalis MB51 after 24 hrs by microdilution assay; type: functional; conditions: MB51, 24 h; in short: as §2
SMILES,MIC (Enterococcus avium),MIC (Enterococcus durans),MIC (Enterococcus faecalis [1]),MIC (Staphylococcus simulans),MIC [2],MIC [3],MIC (Staphylococcus hominis),MIC (Enterococcus faecalis [5]),MIC (Enterococcus faecalis [6]),MIC (Staphylococcus capitis),MIC [7],MIC (Staphylococcus aureus [9]),MIC (Staphylococcus warneri),MIC (Enterococcus faecium [10]),MIC [11],MIC [12],MIC (Enterococcus gallinarum),MIC (Enterococcus faecium [13]),MIC (Staphylococcus aureus [14]),MIC (Enterococcus faecium [15]),other results
COC(=O)[C@]1(C)CCC[C@@]2(C)[C@H]1[C@@H](O)C[C@@](C)(O)[C@@H]2CC/C(C)=C/C[C@H]1OC(=O)C=C1C,143 µM,286 µM,286 µM,> 128 µg/mL,> 128 µg/mL,> 128 µg/mL,286 µM,143 µM,286 µM,286 µM,143 µM,> 128 µg/mL,286 µM,286 µM,286 µM,> 128 µg/mL,286 µM,286 µM,286 µM,143 µM,Ratio (Enterococcus faecium [4]): 1 - 2; inhibition (Bos taurus): 60%; Ratio (Enterococcus faecalis [8]): 1 - 2; MIC [16]: > 128 µg/mL; MIC (Enterococcus faecalis [17]): 143 µM
CC1=CC(=O)O[C@@H]1[C@@H](O)/C=C(\C)CC[C@@H]1[C@@]2(C)CCC[C@@]3(C)C(=O)O[C@@H](C[C@@]1(C)O)[C@H]23,148 µM,286 µM,296 µM,> 128 µg/mL,> 128 µg/mL,> 128 µg/mL,> 128 µg/mL,148 µM,296 µM,296 µM,296 µM,> 128 µg/mL,296 µM,296 µM,296 µM,296 µM,148 µM,296 µM,296 µM,148 µM,MIC [16]: > 128 µg/mL; MIC (Enterococcus faecalis [17]): 296 µM
CC1=CC(=O)O[C@@H]1C/C=C(\C)CC[C@@H]1[C@@]2(C)CCC[C@@](C)(CO)[C@@H]2[C@@H](O)C[C@@]1(C)O,> 128 µg/mL,> 128 µg/mL,> 128 µg/mL,> 128 µg/mL,> 128 µg/mL,> 128 µg/mL,> 128 µg/mL,> 128 µg/mL,> 128 µg/mL,> 128 µg/mL,> 128 µg/mL,> 128 µg/mL,> 128 µg/mL,> 128 µg/mL,> 128 µg/mL,> 128 µg/mL,> 128 µg/mL,> 128 µg/mL,> 128 µg/mL,> 128 µg/mL,MIC [16]: > 128 µg/mL; MIC (Enterococcus faecalis [17]): > 128 µg/mL
COc1cc2oc(-c3ccc(O)cc3)cc(=O)c2c(O)c1OC [CIRSIMARITIN],204 µM,407 µM,407 µM,> 128 µg/mL,407 µM,> 128 µg/mL,> 128 µg/mL,204 µM,407 µM,407 µM,407 µM,> 128 µg/mL,> 128 µg/mL,407 µM,> 128 µg/mL,> 128 µg/mL,102 µM,204 µM,> 128 µg/mL,407 µM,MIC [16]: > 128 µg/mL; MIC (Enterococcus faecalis [17]): 407 µM
